# Published values from different studies.
# Lines come from different studies, so protocols differ.
# Target: Adenosine receptor A3 (ADORA3, Homo sapiens, UniProt P0DMS8)
# Sequence (P0DMS8 1-318, as in one of the studies): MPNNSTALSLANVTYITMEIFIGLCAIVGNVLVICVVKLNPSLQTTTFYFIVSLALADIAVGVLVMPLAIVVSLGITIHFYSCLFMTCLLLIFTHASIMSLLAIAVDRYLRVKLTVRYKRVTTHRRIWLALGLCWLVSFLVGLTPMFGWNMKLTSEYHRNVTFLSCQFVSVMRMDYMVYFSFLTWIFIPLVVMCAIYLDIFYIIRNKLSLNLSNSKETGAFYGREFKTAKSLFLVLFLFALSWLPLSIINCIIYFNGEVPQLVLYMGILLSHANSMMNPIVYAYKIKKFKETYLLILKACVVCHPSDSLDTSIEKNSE
SMILES,assay,test system,conditions,measurement,result
CC(C)Cn1cnc2c(N)nc3ccccc3c21,"ligand displacement, radioligand",,10 µM,inhibition,16%
COc1ccc(S(=O)(=O)N2CCCCC2)cc1C,"ligand displacement, radioligand",,10 µM,inhibition,< 30%
CCNC(=O)[C@H]1O[C@@H](n2cnc3c(N)ncnc32)[C@H](O)[C@@H]1O,"β-arrestin recruitment, agonist",HEK-293T,,Emax,99.5%
COCc1c(-c2cc3cc(C)cc(OC)c3s2)c2c(N)ncnn2c1CN1CCNC(=O)C1,"ligand displacement, radioligand",,10 µM,inhibition,39%
CCOC(=O)[C@@]12C[C@@H]1[C@@H](n1cnc3c(N[C@H](C4CCC4)C4CC4)nc(I)nc31)[C@H](O)[C@@H]2O,"ligand displacement, radioligand",,10 µM,inhibition,88%
O=C(Nc1cccnn1)N1CCN([C@@H]2CCOc3cc(C(F)(F)F)ccc32)CC1,ligand displacement,,20 µM,inhibition,25%
CCN(CC)CCCC[C@H](NC(=O)[C@H](CC(C)C)NC(=O)[C@H](C)NC(=O)[C@H](Cc1ccccc1)NC(=O)c1ccc(C(C)(C)C)cc1)C(=O)N[C@@H](CO)C(=O)OC,"ligand displacement, radioligand",,10 µM,remaining binding,96.9%
CC(C)N1CCC[C@H]1CNC(=O)c1cn(C2CCCC2)c(=O)c2c1c1ccccc1n2C,"ligand displacement, radioligand",,10 µM,inhibition,14%
CN(CCN1CCC(OC(=O)Nc2ccccc2-c2ccccc2)CC1)C(=O)c1ccc(CN2CCC(C(N)=O)CC2)cc1,"ligand displacement, radioligand",,1 µM,inhibition,-12%
c1ccc(C(NCCNC(c2ccccc2)c2ccccc2)c2ccccc2)cc1,cell-free assay,,10 µM,inhibition,70%
CCCCSC[C@@]12C[C@@H]1[C@@H](n1cnc3c(NC(C4CCCC4)C4CCCC4)nc(Cl)nc31)[C@H](O)[C@@H]2O,"ligand displacement, radioligand",,10 µM,inhibition,33%
C[C@H](C(=O)N[C@H]1COc2ccccc2[C@@H]1S(C)(=O)=O)c1ccc(F)cc1,cell-free assay,,10 µM,inhibition,11%
COCCN(CCOC)C(=O)[C@@]12C[C@@H]1[C@@H](n1cnc3c(N)nc(Cl)nc31)[C@H](O)[C@@H]2O,"ligand displacement, radioligand",,10 µM,inhibition,51%
